Measurements reported in ChEMBL document CHEMBL1156880, “Isosorbide-based cholinesterase inhibitors; replacement of 5-ester groups leading to increased stability” (Bioorg Med Chem, 2010).
Activity calls are given as the source filed them. The calls are words filed in the database; no cut-off is given here.

How the values were obtained:
[1] = target: Acetylcholinesterase (Electrophorus electricus) (UniProt O42275); assay: Inhibition of electric eel AChE at 100 uM preincubated for 30 mins before substrate addition by Ellman's assay
Acetylcholinesterase (Electrophorus electricus), sequence (O42275 24-633 limits assumed): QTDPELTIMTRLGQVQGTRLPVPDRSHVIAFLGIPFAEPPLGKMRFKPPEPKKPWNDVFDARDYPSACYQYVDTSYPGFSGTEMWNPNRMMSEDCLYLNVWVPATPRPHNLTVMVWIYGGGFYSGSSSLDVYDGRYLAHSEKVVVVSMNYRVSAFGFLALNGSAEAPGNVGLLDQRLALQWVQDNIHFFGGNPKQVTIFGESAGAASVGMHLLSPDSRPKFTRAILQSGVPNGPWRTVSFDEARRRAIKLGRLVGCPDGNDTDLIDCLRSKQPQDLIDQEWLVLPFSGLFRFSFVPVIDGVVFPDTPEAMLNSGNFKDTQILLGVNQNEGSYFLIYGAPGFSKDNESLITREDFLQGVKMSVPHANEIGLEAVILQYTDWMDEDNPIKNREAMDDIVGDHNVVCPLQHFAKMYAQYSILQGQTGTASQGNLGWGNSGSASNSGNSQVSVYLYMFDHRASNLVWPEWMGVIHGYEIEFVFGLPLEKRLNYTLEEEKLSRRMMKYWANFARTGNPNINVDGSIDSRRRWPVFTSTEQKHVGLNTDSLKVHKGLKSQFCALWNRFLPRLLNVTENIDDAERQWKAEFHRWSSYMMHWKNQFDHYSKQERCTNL
Summary of the method: (§1)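 Ellman assay, phosphate buffer pH 8.0. Inhibitor, in acetonitrile/water 1:1 as vehicle, preincubated with enzyme 30 min before acetylthiocholine is added (final 0.5 mM); 412 nm read over 5 min. Screened at 100 μM; IC50 found by serial lower concentrations only where inhibition exceeded 90%. Controls without enzyme account for spontaneous hydrolysis; n = 6.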

Cholinesterase [2] = target: T1, Cholinesterase (Homo sapiens, UniProt P06276); assay: Inhibition of human plasma BuChE preincubated for 30 mins before substrate addition by Ellman's assay
T1 sequence (P06276 whole entry): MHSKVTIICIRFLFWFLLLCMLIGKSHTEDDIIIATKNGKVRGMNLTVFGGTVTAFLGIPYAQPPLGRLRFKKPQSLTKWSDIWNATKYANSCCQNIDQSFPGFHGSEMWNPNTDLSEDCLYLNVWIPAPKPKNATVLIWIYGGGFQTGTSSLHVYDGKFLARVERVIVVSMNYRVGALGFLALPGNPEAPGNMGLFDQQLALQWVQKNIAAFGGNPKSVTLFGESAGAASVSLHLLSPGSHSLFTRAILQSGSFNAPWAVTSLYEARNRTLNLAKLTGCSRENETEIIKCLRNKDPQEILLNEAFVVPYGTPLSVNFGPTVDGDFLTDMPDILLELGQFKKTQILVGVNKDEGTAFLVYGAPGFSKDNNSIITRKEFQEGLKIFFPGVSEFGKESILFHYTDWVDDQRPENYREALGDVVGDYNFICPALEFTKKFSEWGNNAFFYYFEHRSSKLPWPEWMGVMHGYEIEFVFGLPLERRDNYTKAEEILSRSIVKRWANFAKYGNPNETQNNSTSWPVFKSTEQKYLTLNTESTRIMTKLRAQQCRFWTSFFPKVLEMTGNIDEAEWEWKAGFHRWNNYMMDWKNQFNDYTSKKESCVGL
Summary of the method: (§2)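 Ellman assay, phosphate buffer pH 8.0. Human plasma from heparinised venous blood, centrifuged and diluted 1 mL to 20 mL in buffer, with DTNB. Inhibitor, in acetonitrile/water 1:1 as vehicle, preincubated 30 min before butyrylthiocholine is added (final 0.5 mM); 412 nm read over 5 min. Screened at 100 μM; IC50 determined only where inhibition exceeded 90%. Controls without enzyme; n = 6.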

[3] = Selectivity for human plasma BuChE over electric eel AChE; assay type: cell-free
Summary of the method: (§3)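 Ratio of the 30 min BuChE and AChE IC50 values from the Ellman assays, using 100 μM in place of any IC50 that was not determined.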

Cholinesterase [4] = target: T1, Cholinesterase; assay: Inhibition of human plasma BuChE at 100 uM preincubated for 30 mins before substrate addition by Ellman's assay; assay type: cell-free; summary of the method: as §2
Mus musculus = assay: Inhibition of BuChE in CD1 mouse plasma at 1 mg/kg, ip administered as single dose measured after 72 hrs; assay type: functional, organism-based; set-up: dose 1 mg/kg
Summary of the method: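 Male CD-1 mice (35–40 g) given one ip injection, 0.1 mL per 10 g body weight, into the left lower abdominal quadrant; n = 9 split into three subgroups of 3 for serial sampling. Submandibular blood (about 50 μL) collected into lithium heparin and kept on ice; terminal sampling by cardiac puncture under ketamine/xylazine. Plasma spun 10 min at 4 °C, then BuChE activity read ex vivo by Ellman assay.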

[5] = Selectivity for electric eel AChE over human plasma BuChE; assay type: cell-free; summary of the method: as §3
Acetylcholinesterase = Acetylcholinesterase (Electrophorus electricus, UniProt O42275); assay: Inhibition of electric eel AChE preincubated for 30 mins before substrate addition by Ellman's assay; summary of the method: as §1
Acetylcholinesterase, sequence (O42275 whole entry): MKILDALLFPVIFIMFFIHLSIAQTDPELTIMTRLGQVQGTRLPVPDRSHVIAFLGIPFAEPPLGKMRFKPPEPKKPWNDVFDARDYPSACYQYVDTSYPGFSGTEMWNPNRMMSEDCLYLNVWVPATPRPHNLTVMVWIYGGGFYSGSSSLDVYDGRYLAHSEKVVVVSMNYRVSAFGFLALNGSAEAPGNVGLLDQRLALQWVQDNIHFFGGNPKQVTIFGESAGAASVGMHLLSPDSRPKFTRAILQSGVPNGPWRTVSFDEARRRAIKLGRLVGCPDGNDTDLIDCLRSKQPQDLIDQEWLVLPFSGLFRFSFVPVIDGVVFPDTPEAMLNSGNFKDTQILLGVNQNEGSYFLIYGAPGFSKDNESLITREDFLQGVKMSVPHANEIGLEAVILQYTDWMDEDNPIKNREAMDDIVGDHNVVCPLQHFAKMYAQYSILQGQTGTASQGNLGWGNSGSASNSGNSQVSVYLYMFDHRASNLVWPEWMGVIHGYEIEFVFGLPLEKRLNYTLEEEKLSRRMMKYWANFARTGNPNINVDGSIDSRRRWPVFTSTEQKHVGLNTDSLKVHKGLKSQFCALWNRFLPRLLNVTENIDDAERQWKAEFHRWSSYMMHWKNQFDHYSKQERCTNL

Row | Compound | inhibition [1] | IC50 (Cholinesterase [2]) | Selectivity ratio [3] | inhibition (Cholinesterase [4]) | inhibition (Mus musculus) | Selectivity ratio [5] | IC50 (Acetylcholinesterase)
1 | CCOC(=O)/C=C1\CO[C@@H]2[C@@H](OC(=O)NCc3ccccc3)CO[C@H]12 | 4.9% | 4.8 µM | 21 | – | – | – | –
2 | O=C(Nc1ccc(Cl)cc1)O[C@H]1CO[C@H]2[C@@H]1OC[C@H]2OC(=O)Nc1ccc(Cl)cc1 | – | – | – | 7.96% | – | – | –
3 | O=C(NCc1ccccc1)O[C@H]1CO[C@@H]2/C(=N/O)CO[C@H]12 | 83% | – | – | 40% | – | – | –
4 | O=C(NCc1ccccc1)O[C@H]1CO[C@@H]2C(=O)CO[C@H]12 | 10% | – | – | 46% | – | – | –
5 | O=C(Nc1ccccc1)O[C@H]1CO[C@H]2[C@@H]1OC[C@H]2OC(=O)Nc1ccccc1 | 77% | – | – | 20.6% | – | – | –
6 | O=C(NCc1ccccc1)O[C@H]1CO[C@H]2[C@@H]1OC[C@H]2OCc1ccccc1 | 55% | 0.052 µM | 1920 | – | Active | – | –
7 | [N-]=[N+]=N[C@@H]1CO[C@H]2[C@@H]1OC[C@@H]2OC(=O)NCc1ccccc1 | 5% | – | – | 50.4% | – | – | –
8 | O=C(NCc1ccccc1)O[C@H]1CO[C@@H]2/C(=N/OC(=O)c3ccccc3)CO[C@H]12 | 9% | – | – | 64.8% | – | – | –
9 | CCNC(=O)O[C@H]1CO[C@H]2[C@@H]1OC[C@H]2OC(=O)NCC | – | – | – | 55.1% | – | 15.4 | 6.5 µM
10 | CCCNC(=O)O[C@H]1CO[C@H]2[C@@H]1OC[C@H]2OC(=O)NCCC | 28% | 10.4 µM | 9.6 | – | – | – | –
11 | CN1C(=O)CO[C@@H]2[C@@H](OC(=O)NCc3ccccc3)CO[C@@H]21 | 6.5% | – | – | 63% | – | – | –
12 | CCCCNC(=O)O[C@H]1CO[C@H]2[C@@H]1OC[C@H]2OC(=O)NCCCC | 13% | 1.22 µM | 81 | – | – | – | –
13 | O=C(Nc1ccc([N+](=O)[O-])cc1)O[C@H]1CO[C@H]2[C@@H]1OC[C@H]2OC(=O)Nc1ccc([N+](=O)[O-])cc1 | – | – | – | 17.4% | – | 18.5 | 5.4 µM
14 | O=C(NCc1ccccc1)O[C@H]1CO[C@@H]2C=CO[C@H]12 | 9.8% | 10.2 µM | 9.7 | – | – | – | –
15 | O=C(NCc1ccccc1)O[C@H]1CO[C@H]2[C@@H]1OC[C@H]2OC(=O)NCc1ccccc1 | 77% | 0.4 µM | 250 | – | – | – | –
16 | O=C1CO[C@H]2[C@H](OC[C@@H]2OC(=O)NCc2ccccc2)O1 (relative stereo) | 10% | – | – | 56% | – | – | –
17 | O=C(NCc1ccccc1)O[C@H]1CO[C@H]2[C@@H]1OC[C@H]2NC(=O)c1ccccc1 | 46% | – | – | 88% | – | – | –
